Activity calls are given as the source filed them. The calls are words filed in the database; no cut-off is given here.
Legend:
HeLa [1] = experiment: Cell cycle arrest in human HeLa cells assessed as accumulation at S phase at 0.020 uM after 24 hrs by propidium iodide staining based flow cytometric analysis (reference value: 17.46%); format: functional
Outline: (§1)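 HepG2 and HeLa cells were exposed to 0, 0.020, 0.040, 0.060, 0.080 or 0.10 µM for 6, 12 or 24 h. DNA content was stained with propidium iodide and analysed by flow cytometry to give the percentage of cells in G0/G1, S and G2/M phases; sub-G1 cells were also recorded.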

HeLa [2] = experiment: Cell cycle arrest in human HeLa cells assessed as accumulation at G2/M phase at 0.10 uM after 24 hrs by propidium iodide staining based flow cytometric analysis (reference value: 17.72%); format: functional; outline: as §1
HeLa [3] = experiment: Induction of apoptosis in human HeLa cells assessed as late apoptotic cells at 0.020 uM after 24 hrs by Annexin V-FITC/propidium iodide staining based flow cytometric analysis (reference value: 4.98%); format: functional
Outline: (§2)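 HepG2 and HeLa cells were exposed to 0, 0.02, 0.040, 0.060, 0.080 and 0.10 µM for 6, 12 and 24 h. Cells were double-stained with Annexin V-FITC/PI and read by flow cytometry. Apoptotic rate was the percentage of FITC-positive cells, counting early plus late apoptotic.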

HepG2 [4] = experiment: Induction of apoptosis in human HepG2 cells assessed as early apoptotic cells at 0.020 uM after 24 hrs by Annexin V-FITC/propidium iodide staining based flow cytometric analysis (reference value: 2.31%); format: functional; outline: as §2
Tubulin (Homo sapiens) [5] = target: T1, Tubulin (Homo sapiens) (UniProt P68371+Q9H4B7+P0DPH7+P68366+Q13509+Q71U36+P04350+Q3ZCM7+P07437+P68363+Q9BQE3+Q6PEY2+Q13885+Q9BVA1+Q9BUF5); experiment: Inhibition of tubulin polymerization in human HepG2 cells assessed as mitotic catastrophe formation at 0.04 to 0.1 uM after 12 hrs by DAPI staining based immunofluorescence confocal laser scanning microscopic analysis; format: cell-based
HeLa [6] = experiment: Cell cycle arrest in human HeLa cells assessed as accumulation at S phase at 0.080 uM after 24 hrs by propidium iodide staining based flow cytometric analysis (reference value: 17.46%); format: functional; outline: as §1
HeLa [7] = experiment: Cell cycle arrest in human HeLa cells assessed as accumulation at S phase at 0.040 uM after 24 hrs by propidium iodide staining based flow cytometric analysis (reference value: 17.46%); format: functional; outline: as §1
HeLa [8] = experiment: Cell cycle arrest in human HeLa cells assessed as accumulation at G2/M phase at 0.080 uM after 24 hrs by propidium iodide staining based flow cytometric analysis (reference value: 17.72%); format: functional; outline: as §1
HepG2 [9] = experiment: Cell cycle arrest in human HepG2 cells assessed as accumulation at S phase at 0.060 uM after 24 hrs by propidium iodide staining based flow cytometric analysis (reference value: 20.40%); format: functional; outline: as §1
Mus musculus [10] = experiment: Cardiotoxicity in nude mouse xenografted with human HeLa cells assessed as cellular inflammatory infiltration in heart at 10 to 20 mg/kg, ip after 14 days by hematoxylin and eosin staining based microscopic analysis; format: toxicity, organism-based; conditions: in vivo, 336 h
Outline: (§3)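 Excised tumours and heart, liver, kidney and spleen were H&E-stained and examined microscopically. Tumour scoring covered cell arrangement and necrosis. Organ scoring covered inflammatory infiltration, edema, necrosis and cell morphology.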

HepG2 [11] = experiment: Induction of apoptosis in human HepG2 cells assessed as viable cells at 0.020 uM after 24 hrs by Annexin V-FITC/propidium iodide staining based flow cytometric analysis (reference value: 94.5%); format: functional; conditions: HepG2, 24 h, read-out: Activity; outline: as §2
Mus musculus [12] = experiment: Cardiotoxicity in nude mouse xenografted with human HeLa cells assessed as morphological changes in heart cells at 10 to 20 mg/kg, ip after 14 days by hematoxylin and eosin staining based microscopic analysis; format: toxicity, organism-based; conditions: in vivo, 336 h; outline: as §3
HepG2 [13] = experiment: Cell cycle arrest in human HepG2 cells assessed as accumulation at S phase at 0.040 uM after 24 hrs by propidium iodide staining based flow cytometric analysis (reference value: 20.40%); format: functional; outline: as §1
HeLa [14] = experiment: Induction of apoptosis in human HeLa cells assessed as necrotic cells at 0.020 uM after 24 hrs by Annexin V-FITC/propidium iodide staining based flow cytometric analysis (reference value: 0.242%); format: functional; outline: as §2
HeLa [15] = experiment: Antitumor activity against human HeLa cells xenografted in nude mouse assessed as tumor weight at 10 mg/kg, ip after 14 days (reference value: 1.54 g); format: functional
HeLa [16] = experiment: Induction of apoptosis in human HeLa cells assessed as early apoptotic cells at 0.080 uM after 24 hrs by Annexin V-FITC/propidium iodide staining based flow cytometric analysis (reference value: 6.17%); format: functional; outline: as §2
HepG2 [17] = experiment: Induction of apoptosis in human HepG2 cells assessed as viable cells at 0.060 uM after 24 hrs by Annexin V-FITC/propidium iodide staining based flow cytometric analysis (reference value: 94.5%); format: functional; conditions: HepG2, 24 h, read-out: Activity; outline: as §2
HepG2 [18] = experiment: Induction of apoptosis in human HepG2 cells assessed as late apoptotic cells at 0.080 uM after 24 hrs by Annexin V-FITC/propidium iodide staining based flow cytometric analysis (reference value: 2.93%); format: functional; outline: as §2
HepG2 [19] = experiment: Induction of apoptosis in human HepG2 cells assessed as necrotic cells at 0.080 uM after 24 hrs by Annexin V-FITC/propidium iodide staining based flow cytometric analysis (reference value: 0.270%); format: functional; outline: as §2
[20] = Selectivity index, ratio of CC50 for HEK293T cells to GI50 for human HeLa cells; format: toxicity; conditions: HEK293T cells and HeLa cells, read-out: Selectivity Index
Outline: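 Ratio CC50/GI50: CC50 is the concentration reducing non-tumour 293T cell proliferation by 50%; GI50 is the concentration reducing cancer cell proliferation by 50%.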

HeLa [21] = experiment: Cell cycle arrest in human HeLa cells assessed as accumulation at G2/M phase at 0.020 uM after 24 hrs by propidium iodide staining based flow cytometric analysis (reference value: 17.72%); format: functional; outline: as §1
Tubulin (Homo sapiens) [22] = target: T1, Tubulin (Homo sapiens); experiment: Inhibition of tubulin polymerization in human HepG2 cells assessed as abnormal microtubule network formation at 0.04 to 0.1 uM after 12 hrs by DAPI staining based immunofluorescence confocal laser scanning microscopic analysis; format: cell-based
HepG2 [23] = experiment: Cell cycle arrest in human HepG2 cells assessed as accumulation at G2/M phase at 0.040 uM after 24 hrs by propidium iodide staining based flow cytometric analysis (reference value: 20.17%); format: functional; outline: as §1
HeLa [24] = experiment: Induction of apoptosis in human HeLa cells assessed as late apoptotic cells at 0.10 uM after 24 hrs by Annexin V-FITC/propidium iodide staining based flow cytometric analysis (reference value: 4.98%); format: functional; outline: as §2
Mus musculus [25] = experiment: Toxicity in nude mouse xenografted with human HeLa cells assessed as change in mouse kidney weight at 10 to 20 mg/kg, ip after 14 days; format: organism-based; conditions: in vivo, 336 h
Mus musculus [26] = experiment: Nephrotoxicity in nude mouse xenografted with human HeLa cells assessed as morphological changes in kidney cells at 10 to 20 mg/kg, ip after 14 days by hematoxylin and eosin staining based microscopic analysis; format: toxicity, organism-based; conditions: in vivo, 336 h
HepG2 [27] = experiment: Induction of apoptosis in human HepG2 cells assessed as early apoptotic cells at 0.040 uM after 24 hrs by Annexin V-FITC/propidium iodide staining based flow cytometric analysis (reference value: 2.31%); format: functional; outline: as §2
HepG2 [28] = experiment: Cell cycle arrest in human HepG2 cells assessed as accumulation at S phase at 0.080 uM after 24 hrs by propidium iodide staining based flow cytometric analysis (reference value: 20.40%); format: functional; outline: as §1

Question: Which Activity (HeLa [1]) does the source give for `COc1cccc(C2=NN(C(=O)c3ccc(C)nc3)C(c3cn(C)c4ccc(OC)cc34)C2)c1` (stereo not drawn) here?
Answer: Its Activity is 9.62%.

Question: What about the Activity (HeLa [2]) of the same compound?
Answer: The Activity was 61.12%.

Question: And the Activity (HeLa [3])?
Answer: The Activity was 7.98%.

Question: What about the Activity (HepG2 [4]) of the same compound?
Answer: The Activity was 3.18%.

Question: And the inhibition (Tubulin (Homo sapiens) [5])?
Answer: Its inhibition is “Active”.

Question: What about the Activity (HeLa [6]) of the same compound?
Answer: The Activity was 9.17%.

Question: And the Activity (HeLa [7])?
Answer: The Activity was 7.43%.

Question: What about the Activity (HeLa [8]) of the same compound?
Answer: Its Activity is 71.2%.

Question: What about the Activity (HepG2 [9]) of the same compound?
Answer: Its Activity is 22.17%.

Question: And the Activity (Mus musculus [10])?
Answer: The Activity was “Non-Toxic”.

Question: And the viability at 0.02 µM (HepG2 [11])?
Answer: The viability at 0.02 µM was 92.9%.

Question: What about the Activity (Mus musculus [12]) of the same compound?
Answer: Its Activity is “Non-Toxic”.

Question: And the Activity (HepG2 [13])?
Answer: The Activity was 21.59%.

Question: What about the Activity (HeLa [14]) of the same compound?
Answer: Its Activity is 0.12%.

Question: What about the Activity (HeLa [15]) of the same compound?
Answer: Its Activity is 0.91 g.

Question: What about the Activity (HeLa [16]) of the same compound?
Answer: The Activity was 30.2%.

Question: What about the viability at 0.06 µM (HepG2 [17]) of the same compound?
Answer: Its viability at 0.06 µM is 85.7%.

Question: What about the Activity (HepG2 [18]) of the same compound?
Answer: The Activity was 6.01%.

Question: What about the Activity (HepG2 [19]) of the same compound?
Answer: Its Activity is 2.95%.

Question: And the selectivity ratio [20]?
Answer: The selectivity ratio was 3 to 10.

Question: What about the Activity (HeLa [21]) of the same compound?
Answer: Its Activity is 21.23%.

Question: What about the inhibition (Tubulin (Homo sapiens) [22]) of the same compound?
Answer: The inhibition was “Active”.

Question: And the Activity (HepG2 [23])?
Answer: The Activity was 30.26%.

Question: What about the Activity (HeLa [24]) of the same compound?
Answer: The Activity was 8.26%.

Question: What about the Activity (Mus musculus [25]) of the same compound?
Answer: Its Activity is “Non-Toxic”.

Question: What about the Activity (Mus musculus [26]) of the same compound?
Answer: The Activity was “Non-Toxic”.

Question: And the Activity (HepG2 [27])?
Answer: The Activity was 7.34%.

Question: What about the Activity (HepG2 [28]) of the same compound?
Answer: Its Activity is 28.38%.
